The source made the active and inactive calls. The calls are words filed in the database; no cut-off is given here.
How the values were obtained:
Plasmodium falciparum [1] = test: Antiplasmodial activity against asexual intraerythrocytic ring stage of chloroquine-resistant Plasmodium falciparum W2 infected in human O+ erythrocytes assessed as inhibition of parasitic proliferation after 96 hrs by SYBR Green-1 based fluorescence assay; assay type: functional, organism-based; conditions: W2, 96 h
HepG2 [2] = test: (§1) Cytotoxicity against human HepG2 cells assessed as inhibition of cell growth after 48 hrs by LDH assay; assay type: cell-based; conditions: hepg2, 48 h
Plasmodium falciparum [3] = test: Antiplasmodial activity against asexual intraerythrocytic ring stage of antifolate-resistant Plasmodium falciparum HB3 infected in human O+ erythrocytes assessed as inhibition of parasitic proliferation after 96 hrs by SYBR Green-1 based fluorescence assay; assay type: functional, organism-based; conditions: HB3, 96 h
Plasmodium falciparum [4] = test: Antiplasmodial activity against asexual intraerythrocytic ring stage of chloroquine-sensitive Plasmodium falciparum 3D7 infected in human O+ erythrocytes assessed as inhibition of parasitic proliferation after 96 hrs by SYBR Green-1 based fluorescence assay; assay type: functional, organism-based; conditions: 3D7, 96 h
[5] = Selectivity index, ratio of GI50 for human HepG2 cells to IC50 for asexual intraerythrocytic ring stage of chloroquine-sensitive Plasmodium falciparum 3D7 infected in human O+ erythrocytes; assay type: functional
Plasmodium falciparum [6] = test: Resistance index, ratio of IC50 for asexual intraerythrocytic ring stage of chloroquine-resistant Plasmodium falciparum W2 infected in human O+ erythrocytes to IC50 for asexual intraerythrocytic ring stage of chloroquine-sensitive Plasmodium falciparum 3D7 infected in human O+ erythrocytes; assay type: functional
[7] = Inhibition of NP-40-mediated beta-hematin formation at 1 mM after 5 hrs by pyridine-ferrichrome method; assay type: functional
In short: (§2)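 NP-40 detergent (305.5 µM), water and DMSO mixed with compound over a concentration range. Incubated 5 h at 37 °C with hematin in 1 M acetate buffer, pH 4.8, with occasional shaking. β-Hematin measured by the pyridine-ferrichrome method, absorbance at 405 nm. Three biological repeats in triplicate.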

[8] = as §1; assay type: cell-based; conditions: HepG2 cells
Plasmodium falciparum [9] = test: Antiplasmodial activity against chloroquine-resistant Plasmodium falciparum Dd2; assay type: functional, organism-based
[10] = Inhibition of NP-40-mediated beta-hematin formation after 5 hrs by pyridine-ferrichrome method; assay type: functional
HepG2 [11] = test: Cytotoxicity against human HepG2 cells assessed as cell viability at 5000XIC50 for Plasmodium falciparum 3D7 after 48 hrs by LDH assay; assay type: cell-based; conditions: hepg2, 48 h
Plasmodium falciparum [12] = test: Gametocytocidal activity against Plasmodium falciparum NF54-Mal8p1.16-GFP-Luc late (4 to 5) gametocyte assessed as inhibition of parasite viability at 5 uM after 48 hrs by luciferase reporter assay; assay type: functional, organism-based
In short: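 NF54 luciferase reporter line; gametocytogenesis induced in glucose-free medium under hypoxia without shaking, with daily medium changes. Mature stage IV/V gametocytes were used on day 10, at 2% gametocytemia and 2% hematocrit. Compound at 5 µM for 48 h, hypoxic, 37 °C, in triplicate; three biological repeats. Read-out was luciferase in lysates with luciferin substrate.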

Plasmodium falciparum [13] = test: (§3) Plasmocidal activity against intraerythrocytic chloroquine-sensitive Plasmodium falciparum 3D7 infected in human O+ erythrocytes assessed as irreversible inhibition of parasitic viability at 10XIC90 pulsed with compound for 12 hrs followed by drug wash-out measured after 36 hrs by SYBR Green 1 based flow cytometry; assay type: functional, organism-based
In short: (§4)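 Cultures were washed once in RPMI 1640 and diluted 1:40. Proliferation followed at set times over 36 h by SYBR Green I DNA fluorescence.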

Plasmodium falciparum [14] = test: as §3, with “IC90” for “10XIC90”; assay type: functional; in short: as §4
[15] = Inhibition of NP-40-mediated beta-hematin formation at >400 uM after 5 hrs by pyridine-ferrichrome method; assay type: functional; in short: as §2
Plasmodium falciparum [16] = test: Plasmocidal activity against intraerythrocytic chloroquine-sensitive Plasmodium falciparum 3D7 infected in human O+ erythrocytes assessed as inhibition of parasitic proliferation at IC90 after 24 to 96 hrs by flow cytometry; assay type: functional, organism-based
Plasmodium falciparum [17] = test: Plasmocidal activity against intraerythrocytic chloroquine-sensitive Plasmodium falciparum 3D7 infected in human O+ erythrocytes assessed as cessation of nuclear division measured as proportion of schizonts containing 2N nuclear content at IC90 after 96 hrs by SYBR Green I-based flow cytometry; assay type: functional
Plasmodium falciparum [18] = test: Plasmocidal activity against intraerythrocytic chloroquine-sensitive Plasmodium falciparum 3D7 infected in human O+ erythrocytes assessed as cessation of nuclear division measured as proportion of rings/trophozoites containing 1N nuclear content at IC90 after 96 hrs by SYBR Green I-based flow cytometry
Plasmodium falciparum [19] = test: Plasmocidal activity against intraerythrocytic early trophozoitic stage of chloroquine-sensitive Plasmodium falciparum 3D7 infected in human O+ erythrocytes assessed as cessation of nuclear division at IC90 after 24 hrs by SYBR Green I-based flow cytometry; assay type: functional, organism-based
Plasmodium falciparum [20] = test: Plasmocidal activity against intraerythrocytic chloroquine-sensitive Plasmodium falciparum 3D7 infected in human O+ erythrocytes assessed as cessation of nuclear division measured as proportion of schizonts containing >2N nuclear content at IC90 after 96 hrs by SYBR Green I-based flow cytometry; assay type: functional
Plasmodium falciparum [21] = test: Plasmocidal activity against intraerythrocytic early trophozoitic stage of chloroquine-sensitive Plasmodium falciparum 3D7 infected in human O+ erythrocytes assessed as non-progressive pyknotic phenotype with apparently dying morphology at IC90 measured over 48 hrs single lifecycle by Giemsa staining based microscopy; assay type: functional, organism-based

SMILES | IC50 (Plasmodium falciparum [1]) [µM] | GI50 (HepG2 [2]) [µM] | IC50 (Plasmodium falciparum [3]) [µM] | IC50 (Plasmodium falciparum [4]) [µM] | Selectivity Index [5] | Ratio IC50 (Plasmodium falciparum [6]) | other results
O=C(NCCCNCCCCCNCCCNC(=O)NCc1ccccc1)NCc1ccccc1 | 0.171 | 1950 | 0.593 | 0.793 | 2456 | 0.22 | inhibition [7]: inactive
O=C(NCCCNCCCCCCNCCCNC(=O)Nc1ccccc1)Nc1ccccc1 | – | – | – | – | – | 0.3 | –
S=C(NCCCNCCCCCCNCCCNC(=S)NCc1ccccc1)NCc1ccccc1 | – | – | – | – | – | 1.9 | GI50 at 48 h [8]: > 200 µM
C(CCCNCCCNCC1CCCCCC1)CCCNCCCNCC1CCCCCC1 | – | – | – | 0.11 | – | – | IC50 (Plasmodium falciparum [9]): 0.12 µM
S=C(NCCCNCCCCCCNCCCNC(=S)NC(c1ccccc1)c1ccccc1)NC(c1ccccc1)c1ccccc1 | – | – | – | – | – | 1.2 | GI50 at 48 h [8]: > 200 µM
N=C(N)NCCCNCCCCCCCNCCCNC(=N)N | – | – | 70.3 | – | – | – | –
O=C(NCCCNCCCCCCCNCCCNC(=O)NC(c1ccccc1)c1ccccc1)NC(c1ccccc1)c1ccccc1 | – | – | – | – | – | 1.7 | GI50 at 48 h [8]: > 200 µM
S=C(NCCCNCCCCCNCCCNC(=S)NCC(c1ccccc1)c1ccccc1)NCC(c1ccccc1)c1ccccc1 | 0.047 | 52.2 | 0.056 | 0.04 | 1305 | 1.18 | IC50 [10]: 16.7 µM
O=C(NCCCNCCCCCNCCCNC(=O)NC(c1ccccc1)c1ccccc1)NC(c1ccccc1)c1ccccc1 | 0.02 | 240 | 0.065 | 0.047 | 5113 | 0.43 | –
N=C(N)NCCCNCCCNCCCNC(=N)N | – | – | 110 | 147 | – | – | –
S=C(NCCCNCCCCCNCCCNC(=S)NCc1ccccc1)NCc1ccccc1 | 0.042 | – | 0.178 | 0.249 | >5000 | 0.17 | Activity (HepG2 [11]): 100%
O=C(NCCCNCCCCCNCCCNC(=O)Nc1ccccc1)Nc1ccccc1 | 0.049 | – | 0.177 | 0.246 | >5000 | 0.2 | Activity (HepG2 [11]): 100%
N=C(N)NCCCNCCCCNCCCNC(=N)N | – | – | 14.2 | 80 | – | – | –
O=C(NCCCNCCCCCCCNCCCNC(=O)NCCC(c1ccccc1)c1ccccc1)NCCC(c1ccccc1)c1ccccc1 | – | – | – | – | – | 1.13 | –
S=C(NCCCNCCCCNCCCNC(=S)NCc1ccccc1)NCc1ccccc1 | – | – | – | – | – | – | GI50 at 48 h [8]: > 200 µM
O=C(NCCCNCCCCCCCNCCCNC(=O)NCC(c1ccccc1)c1ccccc1)NCC(c1ccccc1)c1ccccc1 | – | – | – | – | – | 1.4 | –
S=C(NCCCNCCCCCNCCCNC(=S)NC(c1ccccc1)c1ccccc1)NC(c1ccccc1)c1ccccc1 | 0.035 | 44.8 | 0.075 | 0.068 | 659 | 0.51 | inhibition (Plasmodium falciparum [12]): Active
O=C(NCCCNCCCCCNCCCNC(=O)NCCC(c1ccccc1)c1ccccc1)NCCC(c1ccccc1)c1ccccc1 | 0.036 | 153 | 0.056 | 0.03 | 5090 | 1.2 | inhibition (Plasmodium falciparum [13]): Active; inhibition (INH) (Plasmodium falciparum [14]): >40%; inhibition [15]: Active; inhibition (Plasmodium falciparum [16]): Active; Activity (Plasmodium falciparum [17]): 10%; Activity (Plasmodium falciparum [18]): 88%; Activity (Plasmodium falciparum [19]): Active; Activity (Plasmodium falciparum [20]): 2%; Activity (Plasmodium falciparum [21]): Active
S=C(NCCCNCCCCCNCCCNC(=S)NCCC(c1ccccc1)c1ccccc1)NCCC(c1ccccc1)c1ccccc1 | 0.041 | 50.6 | 0.062 | 0.076 | 666 | 0.54 | inhibition (Plasmodium falciparum [12]): Active
O=C(NCCCNCCCCCNCCCNC(=O)NCC(c1ccccc1)c1ccccc1)NCC(c1ccccc1)c1ccccc1 | 0.018 | 94.5 | 0.04 | 0.028 | 3375 | 0.64 | inhibition (Plasmodium falciparum [16]): Active; Activity (Plasmodium falciparum [19]): Active

— ChEMBL document CHEMBL3596171, “Interrogating alkyl and arylalkylpolyamino (bis)urea and (bis)thiourea isosteres as potent antimalarial chemotypes against multiple lifecycle forms of Plasmodium falciparum parasites” (Bioorg Med Chem, 2015)
